Laboratory results taken from ChEMBL document CHEMBL4699444, “Design of a Long-Acting and Selective MEG-Fatty Acid Stapled Prolactin-Releasing Peptide Analog” (ACS Med Chem Lett, 2019).
*1 amine or outer side, *2 acyl side, *3 side chain or, on linkers, in order; H or OH if unused. Where a SMILES comes first, the peptide text is derived from it. Bridges are numbered along the chain shown (N, C = ends). [ ]: non-standard residue; d: D form. X1 = O=C(O)CCCCCCCCCCCCCCCCC(=O)N[C@@H](CCCCNC(=O)CCOCCOCCNC(=O)CCOCCOCCNC(=O)[C@H](CCCNC(=O)C[*:1])NC(=O)C[*:2])C(=O)O; hArg = N=C(N)NCCCC[C@H](N)C(=O)O; Nle = CCCC[C@H](N)C(=O)O

Assays:
[1] = Ratio of EC50 for activation of human NPFF2R overexpressing CHO cells assessed as inhibition of forskolin-stimulated cAMP […] incubated for 30 mins in presence of IBMX and 0% FBS by fluorescence based assay to EC50 for activation of human GPR10 overexpressed in CHO-K1 cells assessed as increase in beta arrestin recruitment incubated for 90 mins by PathHunter assay
Mus musculus = test: Anti-obesity activity in sc dosed diet-induced obesity mouse model assessed as reduction in body weight administered daily for 12 days; type: functional; conditions: 288 h, time 12 day
How it was run: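 Diet-induced obese mice were dosed s.c. once daily at 0.5 mg/kg, or with vehicle, for 12 days (n = 8 per group). Body weight was tracked and compared with the vehicle group.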

Compound: CCCC[C@@H]1NC(=O)[C@H](CO)NC(=O)[C@@H](NC(=O)[C@H](CCC(N)=O)NC(=O)[C@H](Cc2c[nH]cn2)NC(=O)[C@H](C)NC(=O)[C@H](CCCNC(=N)N)NC(=O)[C@@H](N)CO)CSCC(=O)NCCC[C@@H](C(=O)NCCOCCOCCC(=O)NCCOCCOCCC(=O)NCCCC[C@H](NC(=O)CCCCCCCCCCCCCCCCC(=O)O)C(=O)O)NC(=O)CSC[C@@H](C(=O)N[C@@H](CC(=O)O)C(=O)N[C@H](C(=O)N[C@@H](CC(N)=O)C(=O)N2CCC[C@H]2C(=O)N[C@@H](C)C(=O)N[C@@H](Cc2c[nH]c3ccccc23)C(=O)N[C@@H](Cc2ccc(O)cc2)C(=O)N[C@H](C(=O)NCC(=O)N[C@@H](CCCCNC(=N)N)C(=O)NCC(=O)N[C@H](C(=O)N[C@@H](CCCNC(=N)N)C(=O)N2CCC[C@H]2C(=O)N[C@H](C(=O)NCC(=O)N[C@@H](CCCNC(=N)N)C(=O)N[C@@H](Cc2ccccc2)C(N)=O)C(C)C)[C@@H](C)CC)[C@@H](C)O)[C@@H](C)CC)NC(=O)[C@H]([C@@H](C)O)NC(=O)[C@H](CCCNC(=N)N)NC(=O)[C@H]([C@@H](C)O)NC(=O)[C@H](CCC(=O)O)NC1=O (H-SRAHQCS[Nle]ETRTCDINPAWYTG[hArg]GIRPVGRF-NH2; linker 6-13 via X1)
- Ratio EC50 [1]: 67
- ED50 (Mus musculus): < 0.5 mg/kg
